Consider 40 molecules from ChEMBL document CHEMBL1154095, “Separation of alpha-glucosidase-inhibitory and liver X receptor-antagonistic activities of phenethylphenyl phthalimide analogs and generation of LXRalpha-selective antagonists” (Bioorg Med Chem, 2009).

SMILES strings stand for the structures. Activity calls are given as the source filed them. No cut-off for these calls is given here. Bounds are passed on as bounds.

Test [1] addresses T1, Oxysterols receptor LXR-beta (Homo sapiens, UniProt P55055).
T1 sequence (P55055 whole entry): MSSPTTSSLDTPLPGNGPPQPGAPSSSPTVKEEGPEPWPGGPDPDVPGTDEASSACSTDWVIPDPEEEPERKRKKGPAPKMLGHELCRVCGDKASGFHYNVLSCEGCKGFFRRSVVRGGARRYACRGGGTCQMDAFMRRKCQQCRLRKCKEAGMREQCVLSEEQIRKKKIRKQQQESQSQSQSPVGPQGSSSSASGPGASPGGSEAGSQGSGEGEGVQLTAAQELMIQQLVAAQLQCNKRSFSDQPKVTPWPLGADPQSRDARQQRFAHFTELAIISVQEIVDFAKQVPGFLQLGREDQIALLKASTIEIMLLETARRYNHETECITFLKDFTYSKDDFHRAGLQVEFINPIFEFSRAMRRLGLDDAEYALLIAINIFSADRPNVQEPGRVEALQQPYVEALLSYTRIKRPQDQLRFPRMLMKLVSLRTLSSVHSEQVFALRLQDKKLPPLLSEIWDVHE
The experiment in a line: Antagonist activity at human LXRbeta expressed in HEK293 cells assessed as inhibition of beta-galactosidase activity by luciferase reporter gene assay. The format is functional, cell-based.

The nature of test [2]: Inhibition of Saccharomyces sp. alpha-glucosidase assessed as p-nitrophenol release. In outline: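 Yeast alpha-glucosidase at 0.2 mU/mL in 10 mM phosphate buffer pH 7.0 was preincubated with compound (1% v/v DMSO final) for 10 min at 37 °C. pNPG substrate (final 0.2 mM) was then added and incubated 10 min at 37 °C. The reaction was basified with Na2CO3, and released p-nitrophenol was read at A405. Triplicates, repeated at least twice, normalized averages, IC50.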

The target of test [3] is T2, Oxysterols receptor LXR-alpha (Homo sapiens, UniProt Q13133).
T2 sequence (Q13133 whole entry): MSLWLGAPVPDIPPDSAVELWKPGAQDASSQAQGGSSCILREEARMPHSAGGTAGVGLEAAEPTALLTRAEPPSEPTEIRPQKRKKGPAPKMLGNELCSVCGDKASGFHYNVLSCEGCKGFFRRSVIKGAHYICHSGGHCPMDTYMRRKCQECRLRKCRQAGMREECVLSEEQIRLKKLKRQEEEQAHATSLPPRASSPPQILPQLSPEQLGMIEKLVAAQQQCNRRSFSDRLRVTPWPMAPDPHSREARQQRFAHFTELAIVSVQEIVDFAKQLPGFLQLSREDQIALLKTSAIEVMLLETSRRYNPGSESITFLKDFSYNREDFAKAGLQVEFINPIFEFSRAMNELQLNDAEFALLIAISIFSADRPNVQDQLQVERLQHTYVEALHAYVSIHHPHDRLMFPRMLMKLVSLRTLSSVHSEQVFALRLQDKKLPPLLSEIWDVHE
In words: Antagonist activity at human LXRalpha expressed in HEK293 cells assessed as inhibition of beta-galactosidase activity by luciferase reporter gene assay. The format is functional, cell-based. (In general: A reporter such as luciferase makes a cellular process visible.)

Test [4] has as its target Liver X receptor (LXR alpha AND LXR beta) (Homo sapiens) (UniProt Q13133+P55055). The experiment in a line: Selectivity ratio of IC50 for human LXRbeta over IC50 for human LXRalpha. Format: protein assay.
The test system of the next test is Saccharomyces sp. In words: Inhibition of Saccharomyces sp. alpha-glucosidase by non-competitive Lineweaver-Burke analysis.

As for `O=C1c2c(Cl)c(Cl)c(Cl)c(Cl)c2C(=O)N1c1cccc(CCc2ccc(O)c(O)c2)c1`, the IC50 was determined as 21 µM in test [1], 23 µM in test [2] and 6.3 µM in test [3].

As to `COc1ccc(CCc2cccc(N3C(=O)c4c(Cl)c(Cl)c(Cl)c(Cl)c4C3=O)c2)cc1OC`, the IC50 in test [1] is above 30 µM; in test [2], 83 µM; in test [3] it was above 30 µM.

For `COc1ccc(CCc2cccc(N3C(=O)c4c(Cl)c(Cl)c(Cl)c(Cl)c4C3=O)c2)cc1`, the IC50 was above 30 µM in test [1], 49 µM in test [2] and 5.5 µM in test [3].

As for `COc1cccc(CCc2ccc(N3C(=O)c4c(Cl)c(Cl)c(Cl)c(Cl)c4C3=O)cc2)c1`, the IC50 was above 30 µM in test [1], 65 µM in test [2] and 6.9 µM in test [3].

For `O=C1c2ccccc2C(=O)N1c1ccccc1CCc1ccc(O)c(O)c1`, the figures for the IC50 in test [1], in test [2] and in test [3] were above 30 µM, above 100 µM and 9.8 µM, respectively.

Consider `COc1ccc(/C=C/c2ccc(N3C(=O)c4ccccc4C3=O)cc2)cc1OC`, for which the results for the IC50 in test [1], in test [2] and in test [3] were above 30 µM, above 100 µM and 3.8 µM, respectively.

Take `O=C1c2ccccc2C(=O)N1c1ccc(CCc2ccc(O)c(O)c2)cc1`: the IC50 is above 3 µM in test [1], above 100 µM in test [2] and 1.7 µM in test [3].

Consider `O=C1c2c(Cl)c(Cl)c(Cl)c(Cl)c2C(=O)N1c1cccc(CCc2ccccc2)c1`, for which the IC50 in test [1] was above 30 µM; in test [2] it was above 100 µM; in test [3] it was above 30 µM.

`COc1cccc(CCc2ccc(N3C(=O)c4ccccc4C3=O)cc2)c1`: the IC50 is 3.5 µM in test [1], above 100 µM in test [2] and 2.4 µM in test [3].

For the molecule `O=C1c2ccccc2C(=O)N1c1ccccc1CCc1ccccc1`, the IC50 in test [2] was determined as 16.2 µM.

In the case of `O=C1c2c(Cl)c(Cl)c(Cl)c(Cl)c2C(=O)N1c1cccc(/C=C/c2ccccc2)c1`, the IC50 in test [1] was above 30 µM; in test [2] it was 31 µM; in test [3], above 30 µM.

On to `O=C1c2ccccc2C(=O)N1c1cccc(CCc2ccccc2)c1`, for which the IC50 in test [2] was above 100 µM.

For `O=C1c2ccccc2C(=O)N1c1ccc(CCc2ccc(O)cc2)cc1`, the IC50 in test [1] is above 30 µM; in test [2] it was above 100 µM; in test [3], 2.9 µM.

`COc1ccc(CCc2ccc(N3C(=O)c4ccccc4C3=O)cc2)cc1OC`: the figures for the IC50 in test [1], in test [2] and in test [3] were 4.3 µM, above 100 µM and 4.8 µM, respectively.

For the molecule `COc1ccc(CCc2cccc(N3C(=O)c4ccccc4C3=O)c2)cc1OC`, the IC50 in test [1] was above 30 µM; in test [2] it was above 100 µM; in test [3] it was above 30 µM.

Consider `O=C1c2ccccc2C(=O)N1c1cccc(CCc2ccc(O)c(O)c2)c1`, for which the values for the IC50 in test [1], in test [2] and in test [3] were 7.6 µM, 38 µM and 6.1 µM, respectively.

As to `O=C1c2c(Cl)c(Cl)c(Cl)c(Cl)c2C(=O)N1c1ccc(CCc2ccccc2)cc1`, the IC50 in test [1] is above 30 µM; in test [2], 17 µM; in test [3], above 30 µM.

Turning to `O=C1c2ccccc2C(=O)N1c1ccc(CCc2cccc(O)c2)cc1`, the figures for the IC50 in test [1], in test [2] and in test [3] were above 30 µM, above 100 µM and 7.5 µM, respectively.

As to `COc1ccc(/C=C/c2ccc(N3C(=O)c4c(Cl)c(Cl)c(Cl)c(Cl)c4C3=O)cc2)cc1OC`, the IC50 in test [1] was 14 µM; in test [2], 40 µM; in test [3], above 20 µM.

Consider `COc1ccc(CCc2ccccc2N2C(=O)c3ccccc3C2=O)cc1OC`, for which the IC50 in test [2] is above 100 µM.

`COc1cccc(CCc2cccc(N3C(=O)c4c(Cl)c(Cl)c(Cl)c(Cl)c4C3=O)c2)c1`: the IC50 in test [1] was above 30 µM; in test [2] it was 69 µM; in test [3] it was 4.2 µM.

Take `O=C1c2c(Cl)c(Cl)c(Cl)c(Cl)c2C(=O)N1c1ccc(/C=C/c2ccc(O)c(O)c2)cc1`: the values for the IC50 in test [1], in test [2] and in test [3] were above 30 µM, above 100 µM and 2.7 µM, respectively.

Take `COc1ccc(CCc2ccc(N3C(=O)c4ccccc4C3=O)cc2)cc1`: the Selectivity Index in test [4] is above 150. The IC50 in test [1] is above 30 µM; in test [2], above 100 µM; in test [3], 0.2 µM.

Consider `O=C1c2c(Cl)c(Cl)c(Cl)c(Cl)c2C(=O)N1c1ccc(CCc2ccc(O)cc2)cc1`, for which the IC50 in test [1] is above 30 µM; in test [2], 23 µM; in test [3], above 30 µM.

For `O=C1c2c(Cl)c(Cl)c(Cl)c(Cl)c2C(=O)N1c1ccccc1CCc1ccc(O)c(O)c1`, the results for the IC50 in test [1], in test [2] and in test [3] were 17 µM, 20 µM and 15 µM, respectively.

Take `O=C1c2ccccc2C(=O)N1c1ccc(CCc2ccccc2)cc1`: in test [2], the IC50 is above 100 µM.

Turning to `O=C1c2c(Cl)c(Cl)c(Cl)c(Cl)c2C(=O)N1c1cccc(CCc2ccc(O)cc2)c1`, the IC50 in test [1] is above 30 µM; in test [2], above 100 µM; in test [3], 3.7 µM.

Consider `O=C1c2c(Cl)c(Cl)c(Cl)c(Cl)c2C(=O)N1c1cccc(/C=C/c2ccc(O)c(O)c2)c1`, for which the IC50 is above 30 µM in test [1], 13 µM in test [2] and 6.6 µM in test [3].

On to `O=C1c2ccccc2C(=O)N1c1ccc(/C=C/c2ccccc2)cc1`, for which the IC50 in test [1] is above 30 µM; in test [2] it was 90 µM; in test [3], above 30 µM.

`O=C1c2c(Cl)c(Cl)c(Cl)c(Cl)c2C(=O)N1c1ccc(CCc2cccc(O)c2)cc1`: the IC50 was above 30 µM in test [1], 21 µM in test [2] and 3.9 µM in test [3].

In the case of `COc1ccc(CCc2ccccc2N2C(=O)c3c(Cl)c(Cl)c(Cl)c(Cl)c3C2=O)cc1OC`, the IC50 in test [1] was 7.7 µM; in test [2], above 100 µM; in test [3], 6.1 µM.

`COc1ccc(CCc2ccc(N3C(=O)c4c(Cl)c(Cl)c(Cl)c(Cl)c4C3=O)cc2)cc1`: the IC50 in test [1] was above 30 µM; in test [2] it was above 100 µM; in test [3], 8.8 µM.

`COc1ccc(/C=C/c2cccc(N3C(=O)c4c(Cl)c(Cl)c(Cl)c(Cl)c4C3=O)c2)cc1OC`: the IC50 in test [1] was above 30 µM; in test [2], 27 µM; in test [3], above 30 µM.

Consider `O=C1c2c(Cl)c(Cl)c(Cl)c(Cl)c2C(=O)N1c1ccc(/C=C/c2ccccc2)cc1`, for which the IC50 in test [1] is above 30 µM; in test [2] it was 21 µM; in test [3] it was above 30 µM.

On to `O=C1c2c(Cl)c(Cl)c(Cl)c(Cl)c2C(=O)N1c1ccccc1CCc1ccccc1`, for which the IC50 in test [1] is above 3 µM; in test [2], above 100 µM; in test [3], above 3 µM.

For `O=C1c2ccccc2C(=O)N1c1ccc(/C=C/c2ccc(O)c(O)c2)cc1`, the IC50 is above 1 µM in test [1], above 100 µM in test [2] and 1.6 µM in test [3].

Regarding `c1cc2cc(c1)Oc1ccc(cc1)CCc1ccccc1-c1ccc(cc1)CC2`, in test [4], the Selectivity ratio was 11.

Consider `O=C1c2c(Cl)c(Cl)c(Cl)c(Cl)c2C(=O)N1c1ccc(CCc2ccc(O)c(O)c2)cc1`, for which the IC50 was above 30 µM in test [1], above 100 µM in test [2] and 5.1 µM in test [3].

As to `O=C1c2c(Cl)c(Cl)c(Cl)c(Cl)c2C(=O)N1c1cccc(CCc2cccc(O)c2)c1`, the IC50 is above 30 µM in test [1], 50 µM in test [2] and 2.6 µM in test [3].

For the molecule `COc1ccc(CCc2ccc(N3C(=O)c4c(Cl)c(Cl)c(Cl)c(Cl)c4C3=O)cc2)cc1OC`, the result in the test on Saccharomyces sp. was Active. In addition, the IC50 in test [1] is above 30 µM; in test [2], 18 µM; in test [3], above 30 µM.

A word on the IC50: it is the concentration that gives 50% inhibition.
